Assay [1] deals with Mu-type opioid receptor (Rattus norvegicus, UniProt P33535). In words: Displacement of [3H]naloxone from mu opioid receptor in rat brain membrane. The format is cell membranes. The method, boiled down:
(§1)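 Competitive displacement on rat brain membranes: [³H]naloxone for mu sites and [³H]deltorphin II for delta sites, giving IC50 values. Selectivity is expressed as IC50(mu)/IC50(delta).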
Background: Loss of bound radioactivity is the signal in a displacement assay; it reports binding, not function.

The target of assay [2] is Delta-type opioid receptor (Rattus norvegicus, UniProt P33533). In words: Displacement of [3H]deltorphin2 from delta opioid receptor in rat brain membrane. In kind it is cell membranes. The procedure, abridged:
as §1

For assay [3], the target named is Kappa-type opioid receptor (Cavia porcellus) (UniProt P41144). In words: Displacement of [3H]U-69593 from kappa opioid receptor in guinea pig brain membrane at 10 uM. The format is cell membranes. The procedure, abridged: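 Displacement of [³H]U69,593 from guinea pig brain membrane sites, with test concentrations up to 10 µM.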
Assay [4] has as its target Mu-type opioid receptor (Cavia porcellus, UniProt P97266). The assay can be described thus: Agonist activity at mu opioid receptor in guinea pig ileum. In kind it is functional, tissue-based. The method, boiled down: (§2)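 Isolated guinea pig ileum and mouse vas deferens preparations. A [Leu⁵]enkephalin standard dose–response curve was run for each ileum and vas preparation. Compound IC50 values were normalized to that standard by a published procedure.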

A further assay is filed under the species Rattus norvegicus. In words: Ratio of IC50 for mu opioid receptor in rat brain to IC50 for delta opioid receptor in rat brain. The format is tissue-based. The procedure, abridged: as §1
Assay [5] concerns the target Delta-type opioid receptor (Mus musculus, UniProt P32300). The assay can be described thus: Agonist activity at delta opioid receptor in mouse vas deferens. In kind it is functional, tissue-based. The method, boiled down:
as §2

Assay [6] concerns Mus musculus. In words: Analgesic activity in C57 mouse at 2 mg/kg, iv after 5 mins by tail flick test. In kind it is functional, organism-based. Set-up: dose 2 mg/kg. The method, boiled down: (§3)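 Male C57 mice (20–25 g) housed in groups of five on a 12 h light-dark cycle. Peptide in saline was injected into the tail vein (10 mL/kg total) and flushed with saline; controls received saline. Warm-water (55 °C) tail-flick test, three trials, 15 s cutoff. %MPE = (post − control)/(cutoff − control) × 100, read at baseline, 5, 15, 30, 60 and 120 min. One-way ANOVA at each time point.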

Assay [7] relates to Mus musculus. The assay can be described thus: Analgesic activity in C57 mouse at 2 mg/kg, iv after 15 mins by tail flick test. In kind it is functional, organism-based. More on the design: dose 2 mg/kg. The procedure, abridged: as §3

As usually defined, the IC50 is the point on the concentration scale where inhibition reaches its midpoint. High values mean lower potency, low ones higher potency.

Molecules are shown by their SMILES. The source made the active and inactive calls. Where a SMILES comes first, the peptide text is derived from it. [ ]: non-standard residue; d: D form. dNMeA = CN[C@H](C)C(=O)O; Sar = CNCC(=O)O

Chain of Mu-type opioid receptor (Rattus norvegicus, UniProt P33535) (P33535 whole entry): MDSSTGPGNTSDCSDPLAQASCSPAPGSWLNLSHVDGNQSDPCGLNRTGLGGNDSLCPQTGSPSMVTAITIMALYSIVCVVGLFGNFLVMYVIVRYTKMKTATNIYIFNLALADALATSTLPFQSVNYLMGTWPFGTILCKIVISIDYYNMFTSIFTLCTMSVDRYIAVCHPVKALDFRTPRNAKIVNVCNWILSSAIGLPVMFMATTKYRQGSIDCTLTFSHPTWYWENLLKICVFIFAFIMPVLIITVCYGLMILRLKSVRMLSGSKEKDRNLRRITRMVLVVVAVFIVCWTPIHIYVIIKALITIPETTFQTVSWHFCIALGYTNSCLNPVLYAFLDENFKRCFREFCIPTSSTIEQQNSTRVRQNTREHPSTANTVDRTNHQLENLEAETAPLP
Chain of Delta-type opioid receptor (Mus musculus, UniProt P32300) (P32300 whole entry): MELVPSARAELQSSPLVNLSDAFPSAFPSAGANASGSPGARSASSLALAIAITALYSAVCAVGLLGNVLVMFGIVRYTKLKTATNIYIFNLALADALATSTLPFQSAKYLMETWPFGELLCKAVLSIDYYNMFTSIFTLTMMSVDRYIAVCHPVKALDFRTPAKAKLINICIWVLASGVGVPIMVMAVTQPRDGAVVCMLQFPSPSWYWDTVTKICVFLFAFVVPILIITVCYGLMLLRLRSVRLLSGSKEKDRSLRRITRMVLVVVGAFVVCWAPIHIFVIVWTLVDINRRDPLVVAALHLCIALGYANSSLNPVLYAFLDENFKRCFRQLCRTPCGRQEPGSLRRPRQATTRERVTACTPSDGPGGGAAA
Chain of Kappa-type opioid receptor (Cavia porcellus) (P41144 whole entry): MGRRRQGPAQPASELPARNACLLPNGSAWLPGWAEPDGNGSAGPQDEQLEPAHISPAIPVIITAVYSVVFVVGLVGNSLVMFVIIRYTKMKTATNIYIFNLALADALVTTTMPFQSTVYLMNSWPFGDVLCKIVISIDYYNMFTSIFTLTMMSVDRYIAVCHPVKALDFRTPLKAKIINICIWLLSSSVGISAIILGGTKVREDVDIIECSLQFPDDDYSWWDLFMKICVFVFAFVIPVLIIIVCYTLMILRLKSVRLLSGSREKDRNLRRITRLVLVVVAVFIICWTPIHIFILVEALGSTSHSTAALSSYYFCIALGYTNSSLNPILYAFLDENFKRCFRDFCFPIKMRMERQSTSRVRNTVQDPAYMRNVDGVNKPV
Chain of Mu-type opioid receptor (Cavia porcellus, UniProt P97266) (P97266 whole entry): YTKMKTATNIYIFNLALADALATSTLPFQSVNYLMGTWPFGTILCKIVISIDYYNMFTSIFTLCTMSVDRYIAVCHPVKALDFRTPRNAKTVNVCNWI
Chain of Delta-type opioid receptor (Rattus norvegicus, UniProt P33533) (P33533 whole entry): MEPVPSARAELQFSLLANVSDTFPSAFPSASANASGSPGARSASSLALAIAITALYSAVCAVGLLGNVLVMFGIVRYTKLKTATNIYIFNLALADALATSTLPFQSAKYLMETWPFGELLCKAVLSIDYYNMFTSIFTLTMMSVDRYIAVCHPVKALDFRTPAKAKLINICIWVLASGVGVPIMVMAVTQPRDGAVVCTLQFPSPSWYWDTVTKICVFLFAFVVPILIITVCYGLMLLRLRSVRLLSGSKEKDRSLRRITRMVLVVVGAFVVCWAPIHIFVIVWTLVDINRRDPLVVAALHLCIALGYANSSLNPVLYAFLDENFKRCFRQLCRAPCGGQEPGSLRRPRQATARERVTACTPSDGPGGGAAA

With `C[C@H](C(=O)N[C@H]1Cc2ccccc2CN(CC(N)=O)C1=O)N1Cc2cc(O)ccc2C[C@H](N)C1=O`, the IC50 came to 20.8 µM at Mu-type opioid receptor [1], 17.8 µM in assay [2], 3.64 µM on Mu-type opioid receptor [4] and 30.3 µM in assay [5]. Also, the outcome in assay [3] was inactive. The Ratio IC50 in the assay listed under Rattus norvegicus is 1.17.
Turning to `C[C@H](C(=O)N[C@@H](Cc1ccccc1)C(=O)N(C)CC(N)=O)N(C)C(=O)[C@@H](N)Cc1ccc(O)cc1` (H-Y[dNMeA]F[Sar]-NH2), the IC50 was found to be 28.1 µM at Mu-type opioid receptor [1], 7.1 µM in assay [2], 22 µM at Mu-type opioid receptor [4] and 79.7 µM in assay [5]. Besides, the result with Mus musculus [6] and in the assay on Mus musculus [7] was Active. In addition, the result in assay [3] was inactive. Besides, the Ratio IC50 in the assay listed under Rattus norvegicus is 3.96.

The values above are taken from ChEMBL document CHEMBL1144823, “Blood-brain barrier penetration by two dermorphin tetrapeptide analogues: role of lipophilicity vs structural flexibility” (J Med Chem, 2008).
